This passage reports folding enthalpy and Tm results from the array DNA melting data of Ke et al. (doi:10.1101/2024.01.08.574731).

Data set [1] in a line: folding enthalpy; higher = less favourable; fluorescence melt of hairpins on a sequencing array, two-state fit. Conditions: sodium 0.088 M. An outline of the steps:
(§1)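 Melting temperature and folding enthalpy were obtained by bootstrapped two-state fitting. Fits used Cy3 fluorescence of library hairpins with annealed Cy3 and quencher oligos on a sequenced MiSeq flow cell, imaged in 50 mM Na-HEPES pH 8.0, 25 mM NaCl in 2.5 °C steps up to 60 °C and normalised to pre-quench Cy3 and control constructs. Four replicates were combined by inverse-variance weighting, and fitted temperatures were raised by 9.35 °C to match UV melts.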

Data set [2] in a line: melting temperature; fluorescence melt of hairpins on a sequencing array, two-state fit, raised by 9.35 °C to match UV melts. Conditions: sodium 0.088 M. The method, boiled down: as §1

Consider GATCACCCTAGTGATC ((((((....)))))), for which the folding enthalpy in data set [1] was -38.9 kcal/mol. Moreover, in data set [2], the Tm came out at 58.9 °C.
In the case of GATCACCCTCGTGATC ((((((....)))))), the folding enthalpy in data set [1] is -43.6 kcal/mol. In addition, in data set [2], the Tm was 55.8 °C.
In the same order, the values of GATCACCGCGTGATC ((((((...)))))) are -35.6 kcal/mol and 61.9 °C.
Consider GATCACCGGGTGATC ((((((...)))))), for which, in data set [1], the folding enthalpy is -30.8 kcal/mol. The Tm in data set [2] was determined as 55 °C.
The like results for GATCACCTACGTGATC ((((((....)))))) were, in that order, -43 kcal/mol and 56.6 °C.
Consider GATCACCTAGTGATC ((((((...)))))), for which, in data set [1], the folding enthalpy is -34.8 kcal/mol. Also, in data set [2], the Tm came out at 58.2 °C.
The like results for GATCACCTCCGTGATC ((((((....)))))) were, in that order, -32.5 kcal/mol and 55 °C.
The like results for GATCACCTCGGTGATC ((((((....)))))) were, in that order, -37.5 kcal/mol and 65.4 °C.
The like results for GATCACCTTGTGATC ((((((...)))))) were, in that order, -40.9 kcal/mol and 58.8 °C.
As for GATCACGAAAGTGAAATC ((((((....)))..))), the folding enthalpy in data set [1] is -10.7 kcal/mol. The Tm in data set [2] stood at 30.2 °C.
The like results for GATCACGAAAGTGAATC ((((((....))).))) were, in that order, -15.8 kcal/mol and 45.6 °C.
The like results for GATCACGAAAGTGACATC ((((((....)))..))) were, in that order, -10.1 kcal/mol and 30 °C.
In the same order, the values of GATCACGAAAGTGGATC ((((((....))).))) are -18.2 kcal/mol and 46.9 °C.
On to GATCACGAAAGTGGGATC ((((((....)))..))), for which the folding enthalpy in data set [1] was -15.6 kcal/mol. The Tm in data set [2] is 38 °C.
The like results for GATCACGAAGGTGATC ((((((....)))))) were, in that order, -32.7 kcal/mol and 65.3 °C.
In the same order, the values of GATCACGAGGTGATC ((((((...)))))) are -33.7 kcal/mol and 57.8 °C.
The like results for GATCACGATGGTGATC ((((((....)))))) were, in that order, -36.1 kcal/mol and 58.8 °C.
For GATCACGCACGTGATC ((((((....)))))), the folding enthalpy in data set [1] is -40.5 kcal/mol. For the same sequence, in data set [2], the Tm is 68.9 °C.
In the same order, the values of GATCACGCATGTGATC ((((((....)))))) are -43.1 kcal/mol and 67.3 °C.
For GATCACGCCGTGATC ((((((...)))))), the folding enthalpy in data set [1] was -29.8 kcal/mol. In data set [2], the Tm is 63.2 °C.
The like results for GATCACGCGGTGATC ((((((...)))))) were, in that order, -40.2 kcal/mol and 59.2 °C.
As to GATCACGCTCGTGATC ((((((....)))))), the folding enthalpy in data set [1] was -45.5 kcal/mol. In data set [2], the Tm came out at 60.9 °C.
In the case of GATCACGCTGTGATC ((((((...)))))), the folding enthalpy in data set [1] was -39.5 kcal/mol. The Tm in data set [2] is 59.2 °C.
The like results for GATCACGGAAACGTAATC (((.(((....))).))) were, in that order, -20.3 kcal/mol and 31.5 °C.
With GATCACGGAAACGTGACC (.(((((....))))).), the folding enthalpy in data set [1] is -14.7 kcal/mol. Besides, in data set [2], the Tm is 45.1 °C.
Regarding GATCACGGCGGTGATC ((((((....)))))), the folding enthalpy in data set [1] was -45.6 kcal/mol. In addition, in data set [2], the Tm amounted to 58.8 °C.
The like results for GATCACGGGGTGATC ((((((...)))))) were, in that order, -33.6 kcal/mol and 60.3 °C.
Consider GATCACGGGTGTGATC ((((((....)))))), for which the folding enthalpy in data set [1] is -36.9 kcal/mol. In data set [2], the Tm stood at 58.8 °C.
The like results for GATCACGTACGTGATC ((((((....)))))) were, in that order, -47.7 kcal/mol and 64 °C.
The like results for GATCACGTGTGTGATC ((((((....)))))) were, in that order, -37.3 kcal/mol and 58.9 °C.
As to GATCACGTTTGTGATC ((((((....)))))), in data set [1], the folding enthalpy was -40.4 kcal/mol. Further, the Tm in data set [2] was found to be 58.5 °C.
In the case of GATCACTAAGGTGATC ((((((....)))))), the folding enthalpy in data set [1] is -35.4 kcal/mol. In addition, the Tm in data set [2] was 57 °C.
Take GATCACTAGGTGATC ((((((...)))))): in data set [1], the folding enthalpy was -40.9 kcal/mol. Further, the Tm in data set [2] came to 55.2 °C.
In the same order, the values of GATCACTATCGTGATC ((((((....)))))) are -41.2 kcal/mol and 55.1 °C.
The like results for GATCACTCTTGTGATC ((((((....)))))) were, in that order, -38.5 kcal/mol and 56.7 °C.
In the same order, the values of GATCACTGAGGTGATC ((((((....)))))) are -40.5 kcal/mol and 59.4 °C.
Consider GATCACTGATGTGATC ((((((....)))))), for which the folding enthalpy in data set [1] was -34.5 kcal/mol. Further, the Tm in data set [2] came to 55.9 °C.
The like results for GATCACTGGGGTGATC ((((((....)))))) were, in that order, -47.5 kcal/mol and 58.3 °C.
In the case of GATCACTGGGTGATC ((((((...)))))), in data set [1], the folding enthalpy is -33.1 kcal/mol. Moreover, the Tm in data set [2] is 57.3 °C.
The like results for GATCACTGTAGTGATC ((((((....)))))) were, in that order, -39.7 kcal/mol and 60.6 °C.
The like results for GATCACTGTCGTGATC ((((((....)))))) were, in that order, -37.3 kcal/mol and 54.9 °C.
The like results for GATCACTGTGTGATC ((((((...)))))) were, in that order, -31 kcal/mol and 61.7 °C.
GATCACTGTTGTGATC ((((((....)))))): in data set [1], the folding enthalpy was -31.8 kcal/mol. Besides, in data set [2], the Tm amounted to 57.5 °C.
The like results for GATCACTTAGGTGATC ((((((....)))))) were, in that order, -41.6 kcal/mol and 57.6 °C.
The like results for GATCACTTGGGTGATC ((((((....)))))) were, in that order, -40 kcal/mol and 57.1 °C.
In the same order, the values of GATCACTTTGTGATC ((((((...)))))) are -34.2 kcal/mol and 63.1 °C.
As for GATCACTTTTGTGATC ((((((....)))))), in data set [1], the folding enthalpy was -43.1 kcal/mol. Also, the Tm in data set [2] came out at 59 °C.
The like results for GATCAGAAACTGATC ((((((...)))))) were, in that order, -36.4 kcal/mol and 47.5 °C.
The like results for GATCAGAAGGCTGATC ((((((....)))))) were, in that order, -29.4 kcal/mol and 45.8 °C.
Turning to GATCAGACACTGATC ((((((...)))))), the folding enthalpy in data set [1] was -47.1 kcal/mol. Further, the Tm in data set [2] was found to be 48.6 °C.
The like results for GATCAGACAGCTGATC ((((((....)))))) were, in that order, -32 kcal/mol and 45.3 °C.
With GATCAGACATCTGATC ((((((....)))))), the folding enthalpy in data set [1] is -39.6 kcal/mol. Also, the Tm in data set [2] worked out at 48.2 °C.
In the same order, the values of GATCAGACCCCTGATC ((((((....)))))) are -34.7 kcal/mol and 47.7 °C.
The like results for GATCAGACTGCTGATC ((((((....)))))) were, in that order, -28.1 kcal/mol and 48.3 °C.
In the same order, the values of GATCAGAGCCCTGATC ((((((....)))))) are -36.5 kcal/mol and 47.7 °C.
GATCAGAGCCTGATC ((((((...)))))): the folding enthalpy in data set [1] is -25.4 kcal/mol. In data set [2], the Tm worked out at 47.4 °C.
Regarding GATCAGAGCTCTGATC ((((((....)))))), in data set [1], the folding enthalpy was -53 kcal/mol. Moreover, in data set [2], the Tm came to 54.1 °C.
In the same order, the values of GATCAGAGGGCTGATC ((((((....)))))) are -39.2 kcal/mol and 47.7 °C.
The like results for GATCAGAGTGCTGATC ((((((....)))))) were, in that order, -31.2 kcal/mol and 50.2 °C.
Take GATCAGATTGCTGATC ((((((....)))))): the folding enthalpy in data set [1] was -39.4 kcal/mol. Also, the Tm in data set [2] amounted to 49.5 °C.
With GATCAGCACCTGATC ((((((...)))))), the folding enthalpy in data set [1] is -31.1 kcal/mol. Also, the Tm in data set [2] is 48.3 °C.
The like results for GATCAGCAGCCTGATC ((((((....)))))) were, in that order, -36.5 kcal/mol and 48.7 °C.
Regarding GATCAGCATACTGATC ((((((....)))))), in data set [1], the folding enthalpy is -38.5 kcal/mol. Moreover, in data set [2], the Tm was 51.4 °C.
GATCAGCATCTGATC ((((((...)))))): in data set [1], the folding enthalpy is -34.2 kcal/mol. Besides, in data set [2], the Tm turned out to be 46.7 °C.
On to GATCAGCCATCTGATC ((((((....)))))), for which, in data set [1], the folding enthalpy was -37.4 kcal/mol. For the same sequence, the Tm in data set [2] was determined as 49.4 °C.
The like results for GATCAGCCGGCTGATC ((((((....)))))) were, in that order, -48 kcal/mol and 63.4 °C.
The like results for GATCAGCGAAAGCTAATC (((.(((....))).))) were, in that order, -15.7 kcal/mol and 35.9 °C.
The like results for GATCAGCGAAAGCTCATC (((.(((....))).))) were, in that order, -13 kcal/mol and 29.8 °C.
With GATCAGCGGCCTGATC ((((((....)))))), in data set [1], the folding enthalpy is -36.9 kcal/mol. Further, the Tm in data set [2] came to 49.8 °C.
In the same order, the values of GATCAGCTAACTGATC ((((((....)))))) are -40 kcal/mol and 49.7 °C.
Consider GATCAGCTGCCTGATC ((((((....)))))), for which, in data set [1], the folding enthalpy was -27.5 kcal/mol. Further, the Tm in data set [2] turned out to be 50.5 °C.
As to GATCAGCTTACTGATC ((((((....)))))), the folding enthalpy in data set [1] was -34 kcal/mol. Further, the Tm in data set [2] was found to be 51.3 °C.
The like results for GATCAGCTTCTGATC ((((((...)))))) were, in that order, -31.5 kcal/mol and 49.1 °C.
Regarding GATCAGGACCCTGATC ((((((....)))))), the folding enthalpy in data set [1] is -39.6 kcal/mol. Moreover, the Tm in data set [2] came out at 54.4 °C.
The like results for GATCAGGATGCTGATC ((((((....)))))) were, in that order, -43.3 kcal/mol and 50.3 °C.
The like results for GATCAGGCACCTGATC ((((((....)))))) were, in that order, -41.7 kcal/mol and 55.4 °C.
